# Assay results collected from several papers.
# Each line is one published result; the experiments were not run side by side.
# PPO3: PPO3 (Agaricus bisporus, UniProt C7FF04)
# BCL2L1: Bcl-2-like protein 1 (BCL2L1, Homo sapiens, UniProt Q07817)
# CNR1: Cannabinoid receptor 1 (CNR1, Homo sapiens, UniProt P21554)
SMILES,target,assay,measurement,value
O=c1[nH]c(=O)c(Cc2cccc(C(F)(F)F)c2)c([C@H]2CC[C@H](c3ccccc3)CC2)[nH]1,"UDP-glucuronosyltransferase 1A3 (UGT1A3, Homo sapiens, UniProt P35503)","enzyme activity, inhibitor",IC50,> 20000 nM
Cc1ccccc1NC(=O)CSc1nc2ccccc2cc1C=Nn1c(S)nnc1-c1ccccc1,PPO3,"enzyme activity, inhibitor",IC50,> 50000 nM
Cc1ncsc1-c1ccc([C@H](C)NC(=O)[C@@H]2C[C@@H](O)CN2C(=O)[C@@H](NC(=O)CCCCCCCNC(=O)c2nc(N3CCc4cccc(C(=O)Nc5nc6ccccc6s5)c4C3)ccc2-c2cnn(CC34CC5CC(CC(C5)C3)C4)c2C)C(C)(C)C)cc1,BCL2L1,"ligand displacement, AlphaScreen",Ki,1.31 nM
CN(C)C/C=C/C(=O)Nc1cccc(C(=O)Nc2ccc(Nc3nccc(-c4cccnc4)n3)cc2)c1,"Serine/threonine-protein kinase Nek3 (NEK3, Homo sapiens, UniProt P51956)","enzyme activity, inhibitor",IC50,175 nM
CCS(=O)(=O)NC(=O)c1nc(N2CCc3cccc(C(=O)Nc4nc5ccccc5s4)c3C2)ccc1-c1cnn(CC23CC4CC(CC(C4)C2)C3)c1C,BCL2L1,"ligand displacement, AlphaScreen",Ki,0.0142 nM
CC1CC(=O)N(C)c2ccc(NCc3cn(-c4ccc(F)c(Cl)c4)nn3)cc21 (stereo not drawn),"Transcription intermediary factor 1-alpha (TRIM24, Homo sapiens, UniProt O15164)","binding, SPR",Kd,22000 nM
COC(=O)c1ccc(NC(=O)c2sc3nc(C)cc(C)c3c2N)cc1,"Adenosine receptor A2a (ADORA2A, Homo sapiens, UniProt P29274)","ligand displacement, radioligand",Ki,3310 nM
O=c1c(NCCc2ccc(Cl)c(Cl)c2)c(Nc2ccc(Cl)cc2)c1=O,CNR1,"calcium signal, antagonist, fluorescence",IC50,1510 nM
CC1(C)CCC(c2ccc(Cl)cc2)=C(CN2CCN(c3ccc(C(=O)NS(=O)(=O)c4ccc(N[C@H](CCNCCOCCOCCOCCNc5cccc6c5C(=O)N(C5CCC(=O)NC5=O)C6=O)CSc5ccccc5)c(S(=O)(=O)C(F)(F)F)c4)cc3)CC2)C1 (stereo partly drawn),BCL2L1,"ligand displacement, AlphaScreen",Ki,0.27 nM
CCc1ccc(Cn2nnc3c4ccc(F)cc4c(=O)[nH]c32)cc1,"Poly [ADP-ribose] polymerase 1 (PARP1, Homo sapiens, UniProt P09874)","enzyme activity, inhibitor, fluorescence",IC50,> 10000 nM
NC(=O)c1nnn(Cc2cc(Cl)c(C(=O)c3ccc(Cl)cc3)c(Cl)c2)c1N,CNR1,"cAMP, antagonist",IC50,1550 nM
CCNC(=O)c1nc(N2CCc3cccc(C(=O)Nc4nc5ccccc5s4)c3C2)ccc1-c1cnn(CC23CC4CC(CC(C4)C2)C3)c1C,BCL2L1,"ligand displacement, AlphaScreen",Ki,1.32 nM
CC(C)[C@@H](CN1CCc2ccccc2C1)NC(=O)c1cccc(-c2cccnc2)c1,"Mu-type opioid receptor (Oprm1, Mus musculus, UniProt P42866)","ligand displacement, radioligand",Ki,39500 nM
O=C(CSc1nc2ccccc2cc1C=Nn1c(S)nnc1-c1ccccc1)Nc1ccccc1,PPO3,"enzyme activity, inhibitor",IC50,> 50000 nM
CCCCCCCCCCCCCCCC(=O)O,"Vitamin K-dependent protein C (PROC, Homo sapiens, UniProt P04070)","binding, SPR",Kd,94800 nM
